Hits are enriched below; roughly 1.9% of the tested compounds scored in any of these assays.
HCV NS3 hel inh – blocks Hepatitis C virus NS3 helicase unwinding | inhibition, % at 10.9 µM | NS3 helicase DNA unwinding, Cy5 molecular beacon fluorescence | 0.56% of 290,000 active;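 active means inhibition above the mean of all tested compounds plus 3 SD, set per campaign, cut at about 35% in these data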;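 further: 0% = DMSO wells and 100% = thioflavine S control wells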
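System: Hepatitis C virus NS3 helicase domain fragment enzyme | Reagent: Annealed dual-labelled DNA beacon duplex, ATP-started | Compound dosing: 10.9 µM single point, 0.8% DMSO | Incubation: 1 h reaction at 25 °C, ATP-initiated | Technique: Cy5 fluorescence | Evaluation: Percent inhibition from t60/t0 fluorescence ratio | Benchmarks: Low DMSO, high thioflavine S at 110 µM | Replication: Singlicate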
HIF act – HIF pathway transcriptional activation | U2OS HRE-luciferase reporter, luminescence; normalized: DMSO 0%, desferrioxamine 100% | activation, % at 7.5 µM (by protocol) | 0.32% of 300,000 active | AID 1910;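 active means mean activation of at least 10% of the iron chelator positive control signal, with at least half of replicates also reaching 10%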
PP1 counter – PP1-alpha (human) inhibition in PP5 counter-screen; AID 2235; 0.9% of 320,000 active; P62136; purified PP1alpha, OMFP fluorescence; inhibition, % at 6.7 µM;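 active means inhibition above the mean inhibition of all tested compounds plus 3 SD, computed separately for each screening campaign, cut at about 15% in these data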
PP5 inh – blocks human protein phosphatase 5 activity; 0.18% of 320,000 active; purified PP5c, OMFP substrate fluorescence; P53041; AID 1987; inhibition, % at 6.7 µM;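 active means inhibition above the campaign's mean inhibition across all tested compounds plus 3 SD, cut at about 9.5% in these data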;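 further: 0% = DMSO only and 100% = 100 µM cantharidin control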
Target sequence (P53041 whole entry, looked up): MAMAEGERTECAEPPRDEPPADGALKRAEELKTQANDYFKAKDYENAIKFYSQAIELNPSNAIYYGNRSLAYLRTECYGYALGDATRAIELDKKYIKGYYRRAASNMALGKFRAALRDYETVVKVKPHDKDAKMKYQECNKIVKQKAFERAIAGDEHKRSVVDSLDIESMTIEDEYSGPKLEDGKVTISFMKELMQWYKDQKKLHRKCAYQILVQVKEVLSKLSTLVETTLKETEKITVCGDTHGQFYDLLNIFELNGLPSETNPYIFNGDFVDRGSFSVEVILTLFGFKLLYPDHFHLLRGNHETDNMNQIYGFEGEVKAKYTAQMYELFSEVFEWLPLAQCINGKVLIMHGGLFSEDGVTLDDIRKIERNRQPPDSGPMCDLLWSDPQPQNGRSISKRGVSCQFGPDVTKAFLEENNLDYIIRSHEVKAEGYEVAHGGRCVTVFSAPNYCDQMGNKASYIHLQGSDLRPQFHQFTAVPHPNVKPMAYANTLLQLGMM
FID counter – displaces DNA intercalator in HCV helicase counter-screen; DNA fluorescent intercalator displacement, fluorescence; inhibition, % at 7.9 µM; 0.17% of 290,000 active; AID 1845; in the data active means inhibition above about 37%;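 further: 0% = vehicle and 100% = reference compound; higher means more ethidium bromide displaced from hairpin DNA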
PP1 inh confirm – confirmation of human PP1 phosphatase inhibitors | shares compounds with PP1 counter | purified PP1alpha, OMFP substrate fluorescence | inhibition, % at 6.7 µM | 52% of 1,900 active;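 active means mean PP1 inhibition above a set limit taken from the earlier primary screen, cut at about 15% in these data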
PP5 counter – counter-screen for PP1 inhibitors: human PP5 phosphatase inhibition; shares compounds with PP1 counter; purified PP5c, OMFP fluorescence; inhibition, % at 6.7 µM; 4% of 1,900 active; AID 2360;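 active means mean PP5 inhibition over triplicate wells above about 9.5% taken from the earlier PP1 screen, limit read from the data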
The depositor's hits bear a star; . = no result given.

SMILES	HCV NS3 hel inh	HIF act	PP1 counter	PP5 inh	FID counter	PP1 inh confirm	PP5 counter
O=C(O)/C(=C/c1ccco1)NC(=O)c1ccccc1	21.1	1.4	-0.6	0.3	-5.0	.	.
CCOc1ccc(NC(=O)CN(C)C(=O)Cn2c(=O)oc3ccccc32)cc1OCC	.	0.1	41.2*	-2.1	.	-4.1	-5.9
CCCCC(=O)NC(c1ccc(C(C)C)cc1)c1ccc2cccnc2c1O (stereo not given)	23.6	103.1*	22.9*	-2.2	-32.3	20.9*	-6.8
O=C(Nc1ccc(F)cc1)Nc1ccc(N2CCCC2)c(S(=O)(=O)Nc2ccccc2Cl)c1	-9.1	0.1	24.4*	2.4	15.3	9.9	4.6
O=C(Nc1nnc(-c2cccs2)o1)c1cccc(Oc2ccccc2)c1	25.6	.	28.7*	-0.8	-24.4	29.0*	-1.8
CCOC(=O)c1ccc(NC(=O)c2nc[nH]c2C(=O)N[C@@H](CC(C)C)C(=O)OC(C)(C)C)cc1	.	-0.1	7.4	8.1	.	.	.
O=C(Cc1csc(NC(=O)Nc2cccc(Cl)c2)n1)NC1CCCC1	.	2.2	36.2*	3.9	.	42.0*	-0.9
Cc1occc1-c1nnc(SCC(=O)Nc2nccs2)n1Cc1ccco1	6.6	-0.4	29.7*	-1.0	-26.2	-5.5	-4.5
CN(/N=C\c1ccc(O)c(O)c1)c1nc(-c2ccccc2)cc(-c2ccccc2)n1	7.5	0.2	1.6	3.9	-1.3	.	.
O=C(CN1CCOc2ccccc21)NC1CCN(Cc2ccccc2)CC1	4.5	-0.4	-7.9	1.7	6.5	.	.
CCCCN(CC)S(=O)(=O)c1ccc(C(=O)Nc2nnc(-c3ccccc3Cl)o2)cc1	13.3	-46.6	8.4	0.0	-6.6	.	.
C=CCSC1=N/C(=C\c2sccc2C)C(=O)S1	15.0	1.1	-0.5	-1.2	-3.1	.	.
O=C(Nc1ccc(Cl)c(Cl)c1)Nc1ccc(N2CCCC2)c(S(=O)(=O)Nc2ccccc2Cl)c1	-8.6	1.0	17.8*	2.9	11.3	13.8	-0.4
CSCC[C@H](NC(=O)N1C[C@H]2C[C@@H](C1)c1cccc(=O)n1C2)C(=O)Nc1ccc(NC(C)=O)cc1	10.0	-0.1	2.3	0.3	-9.8	.	.
Cc1cccc(/C=N/NC(=O)CN2CCCCCCC2)c1	-1.2	0.4	-0.2	-0.1	-0.3	.	.
CCCCC(=O)NC(c1ccc([N+](=O)[O-])cc1)c1c(O)ccc2ccccc12 (stereo not given)	-2.8	-0.1	4.5	5.9	0.5	.	.
COC(=O)[C@@H]1C[C@@]2(O)[C@@H](O)[C@@H](O)[C@@H](O)C[C@H]2N1Cc1ccc(Cl)cc1	.	0.2	0.4	1.0	.	.	.
CCOc1cccc(/C=C/c2ccc3cccc(O)c3n2)c1OC	23.6	-10.3	21.4*	1.8	-15.3	15.4*	-1.9
CCN(c1ccccc1)S(=O)(=O)c1ccc(C(=O)Nc2nnc(CSC)o2)cc1	6.7	-0.8	38.5*	3.5	-36.8	27.5*	2.0
COc1ccc(O)c(/C=C2/SC(=S)N(Cc3ccccc3)C2=O)c1	12.0	-0.5	0.1	2.5	-5.1	.	.
Cc1cc(C)cc(NC(=O)c2ccc(NC3=NC4CS(=O)(=O)CC4S3)cc2)c1 (stereo not given)	-1.6	-0.1	1.7	5.0	-15.7	.	.
CCCCN(CC)S(=O)(=O)c1ccc(C(=O)Nc2nnc(CSC)o2)cc1	25.0	-0.3	29.2*	1.8	-46.3	20.1*	-1.3
O=C(Nc1cc(S(=O)(=O)N2CCCCC2)ccc1O)c1ccccc1NS(=O)(=O)c1ccc(F)cc1	-0.3	0.6	6.8	6.7	-31.1	.	.
O=[N+]([O-])c1cccc(/C=C/c2ccc3cccc(O)c3n2)c1	-2.2	13.3*	24.5*	2.1	-6.9	20.8*	-6.6
Cc1ccc(S(=O)(=O)N2[C@@H](c3ccc(Cl)cc3)C(C(=O)O)=CC[C@H]2c2ccc(Cl)c(Cl)c2)cc1	.	.	21.1*	3.4	.	15.6*	3.1
COc1ccccc1NS(=O)(=O)c1cccc(C(=O)N/N=C/c2ccc3c(c2)OCCO3)c1	2.7	-0.1	2.0	2.4	-14.6	.	.
COc1cccc2c(=O)c3cccc(N)c3[nH]c12	-0.5	0.2	19.9*	1.1	1.2	19.1*	12.8*

Screening data deposited in PubChem by several laboratories.
